Assay results taken from BindingDB's records for doi:10.1016/j.bmcl.2006.08.108 (Merck Sharp and Dohme Research Laboratories, 2006).

Target: 5-hydroxytryptamine receptor 2A (Homo sapiens, UniProt P28223)
Assay: Displacement of [3H]ketanserin from human 5HT2A receptor expressed in CHOK1 cells
Summary of the method: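 Membranes from confluent CHO K1 cells expressing human 5-HT2A were incubated with [3H]ketanserin (76 Ci/mmol) for 15 min at 37 °C with shaking at 180 rpm. Buffer was 50 mM Tris pH 7.7, 0.1% ascorbate, pargyline, MgSO4 and 0.5 mM EDTA. Bound and free ligand were separated by GF/B filtration and the filters counted. Mianserin defined non-specific binding. Five-point log titrations were fitted with a four-parameter curve to give IC50 and Ki.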

Sequence of 5-hydroxytryptamine receptor 2A (P28223 whole entry): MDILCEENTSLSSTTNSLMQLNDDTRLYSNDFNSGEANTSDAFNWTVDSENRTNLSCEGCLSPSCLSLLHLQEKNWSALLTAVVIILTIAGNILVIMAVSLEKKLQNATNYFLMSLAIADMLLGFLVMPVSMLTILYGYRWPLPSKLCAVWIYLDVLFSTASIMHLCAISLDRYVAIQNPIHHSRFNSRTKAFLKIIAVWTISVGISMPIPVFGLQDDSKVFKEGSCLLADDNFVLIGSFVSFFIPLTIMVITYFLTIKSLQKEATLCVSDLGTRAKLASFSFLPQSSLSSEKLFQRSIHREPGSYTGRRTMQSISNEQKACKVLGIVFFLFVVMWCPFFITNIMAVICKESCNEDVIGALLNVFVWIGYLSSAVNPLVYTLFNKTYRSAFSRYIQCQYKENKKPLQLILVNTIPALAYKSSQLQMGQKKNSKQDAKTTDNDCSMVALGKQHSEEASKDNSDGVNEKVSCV

Compound | IC50 [nM]
Cc1ccc(C2=NCCN=C(N3CCNCC3)C2)cc1 [5-(piperazin-1-yl)-7-p-tolyl-2,3-dihydro-1H-1,4-diazepine] | > 1000
CCN(CC)C1=NCCN=C(c2ccc(C)cc2)C1 [N,N-diethyl-7-p-tolyl-2,3-dihydro-1H-1,4-diazepin-5-amine] | > 1000
Cc1ccc(C2=NCCN=C(NC(C)(C)C)C2)cc1 [N-tert-butyl-7-p-tolyl-2,3-dihydro-1H-1,4-diazepin-5-amine] | 11
CCN(CC)C1=NCCN=C(c2ccccc2F)C1 [N,N-diethyl-7-(2-fluorophenyl)-2,3-dihydro-1H-1,4-diazepin-5-amine] | > 1000
Cc1ccc(C2=NCCN=C(N3CCOCC3)C2)cc1 [5-morpholino-7-p-tolyl-2,3-dihydro-1H-1,4-diazepine] | > 1000
CC(C)(C)NC1=NCCN=C(c2ccc(F)cc2F)C1 [N-tert-butyl-7-(2,4-difluorophenyl)-2,3-dihydro-1H-1,4-diazepin-5-amine] | 11
